Measured values taken from ChEMBL document CHEMBL1137381, “Biarylpyrazole inverse agonists at the cannabinoid CB1 receptor: importance of the C-3 carboxamide oxygen/lysine3.28(192) interaction” (J Med Chem, 2006).

Experiments:
[1] = molecular target: T1, Cannabinoid receptor 1 (Homo sapiens, UniProt P21554); experiment: biochemical; type: cell-based, HEK293
[2] = molecular target: T1, Cannabinoid receptor 1; experiment: biochemical; type: cell-based, HEK293; remark: listed apart in the source
[3] = molecular target: Cannabinoid receptor 1 (Rattus norvegicus) (UniProt P20272); experiment: Agonist activity against rat CB1 receptor expressed in superior cervical ganglion neurons assessed as increase in calcium ion current at 1 uM relative to control; type: functional, tissue-based
Chain of Cannabinoid receptor 1 (Rattus norvegicus) (P20272 whole entry, the tested form may be a part): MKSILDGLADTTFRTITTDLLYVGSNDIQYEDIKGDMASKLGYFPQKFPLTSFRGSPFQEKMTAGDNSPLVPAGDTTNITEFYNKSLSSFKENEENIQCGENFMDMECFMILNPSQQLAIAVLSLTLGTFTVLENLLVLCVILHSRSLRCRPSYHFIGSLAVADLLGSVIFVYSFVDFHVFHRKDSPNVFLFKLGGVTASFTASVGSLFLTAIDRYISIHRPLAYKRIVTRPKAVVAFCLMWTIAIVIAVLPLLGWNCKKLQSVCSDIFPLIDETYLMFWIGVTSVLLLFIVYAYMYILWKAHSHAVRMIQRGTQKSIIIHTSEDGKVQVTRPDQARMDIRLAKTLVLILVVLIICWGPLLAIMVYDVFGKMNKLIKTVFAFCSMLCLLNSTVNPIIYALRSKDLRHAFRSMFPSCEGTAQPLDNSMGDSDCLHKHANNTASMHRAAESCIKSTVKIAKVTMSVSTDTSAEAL
In short: (§1)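 Rat SCG neurons nuclear-injected with N-terminally HA-tagged rat CB1 cDNA (100 ng/µL) plus EGFP marker plasmid, incubated overnight. Whole-cell voltage-clamp at 24-26 °C. Ca²⁺ current measured 10 ms into step to +5 mV, preceded by 50 ms prepulse to +80 mV. Test drug superfused alone, diluted from 10 mM DMSO stock. Current increase expressed as % of control amplitude; paired t-test.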

[4] = molecular target: Cannabinoid receptor 1 (Rattus norvegicus) (UniProt P20272); experiment: Antagonist activity against rat CB1 receptor expressed in superior cervical ganglion neurons assessed as block of WIN-55212-2-elicited calcium ion current inhibition at 1 uM relative to control; type: functional, tissue-based; set-up: scale not given: the % may be the effect or the level left
In short: (§2)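 SCG neurons from rat, nuclear-injected with HA-tagged rat CB1 cDNA, recorded after overnight incubation by whole-cell patch clamp at room temperature. Ca²⁺ currents isolated with TEA/TTX external solution and NMDG/EGTA pipette solution. WIN55,212-2 (1 µM) coapplied with test compound. Inhibition of Ca²⁺ current expressed as % of control amplitude, taken 10 ms after the step to +5 mV.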

[5] = molecular target: T1, Cannabinoid receptor 1; experiment: biochemical; type: cell-based, HEK293; remark: listed apart in the source
[6] = molecular target: Cannabinoid receptor 1 (Rattus norvegicus) (UniProt P20272); experiment: Agonist activity against rat CB1 receptor expressed in superior cervical ganglion neurons assessed as increase in calcium ion current at 10 uM relative to control; type: functional, tissue-based
In short: as §1

[7] = molecular target: Cannabinoid receptor 1 (Rattus norvegicus) (UniProt P20272); experiment: Antagonist activity against rat CB1 receptor expressed in superior cervical ganglion neurons assessed as block of WIN-55212-2-elicited calcium ion current inhibition at 10 uM relative to control; type: functional, tissue-based; set-up: scale not given: the % may be the effect or the level left
In short: as §2

T1 sequence (P21554 whole entry): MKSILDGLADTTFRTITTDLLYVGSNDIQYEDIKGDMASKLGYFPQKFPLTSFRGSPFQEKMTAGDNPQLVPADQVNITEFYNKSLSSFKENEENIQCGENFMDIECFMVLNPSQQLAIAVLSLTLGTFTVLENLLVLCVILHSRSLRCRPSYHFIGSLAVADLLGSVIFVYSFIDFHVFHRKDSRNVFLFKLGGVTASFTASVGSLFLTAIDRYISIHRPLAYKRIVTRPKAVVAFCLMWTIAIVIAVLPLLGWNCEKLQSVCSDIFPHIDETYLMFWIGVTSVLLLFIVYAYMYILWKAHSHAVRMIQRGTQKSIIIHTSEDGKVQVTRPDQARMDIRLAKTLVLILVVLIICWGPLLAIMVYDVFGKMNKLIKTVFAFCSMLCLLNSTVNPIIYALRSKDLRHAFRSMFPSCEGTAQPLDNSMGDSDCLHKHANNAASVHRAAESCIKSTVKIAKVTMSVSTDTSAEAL

SMILES	Ki [1]	Ki [2]	Activity [3]	Activity [4]	Ki [5]	Activity [6]	Activity [7]
Cc1c(/C=C/C2CCCCC2)nn(-c2ccc(Cl)cc2Cl)c1-c1ccc(Cl)cc1	85 nM	60 nM	8.6%	28.1%	31.3 nM		
Cc1c(C(=O)c2cccc3ccccc23)c2cccc3c2n1[C@H](CN1CCOCC1)CO3			47.1%				
Cc1c(C(=O)NN2CCCCC2)nn(-c2ccc(Cl)cc2Cl)c1-c1ccc(Cl)cc1			46.6%	-4.8%			
Cc1c(/C=N/N2CCCCC2)nn(-c2ccc(Cl)cc2Cl)c1-c1ccc(Cl)cc1	57 nM	19 nM	11.5%	2.6%	17 nM		
Cc1c(/C=C/N2CCCCC2)nn(-c2ccc(Cl)cc2Cl)c1-c1ccc(Cl)cc1	258 nM	223 nM	3.2%	-2.5%	213 nM	13.9%	0.7%
Cc1c(C(=O)NC2CCCCC2)nn(-c2ccc(Cl)cc2Cl)c1-c1ccc(Cl)cc1	5 nM	3.7 nM	35.2%	-3.8%	1.8 nM		
Cc1c(C(=O)N(C)C2CCCCC2)nn(-c2ccc(Cl)cc2Cl)c1-c1ccc(Cl)cc1	54 nM	107 nM	26.1%	-4.5%	30 nM	23.9%	-7%
